Assay results from ChEMBL document CHEMBL1131340, “alpha-Substituted malonester amides: tools to define the relationship between ACAT inhibition and adrenal toxicity” (J Med Chem, 1998).

How the values were obtained:
Rattus norvegicus [1] = test: Percent change in total cholesterol level in cholic acid (0.5%),cholesterol(1.5%),peanut oil(5.5%) fed rats at 30 mg/kg.; format: functional
In short: (§1)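 Acute screen (APCC) in male Sprague-Dawley rats, 200–225 g. Compound given orally as a suspension in water with carboxymethylcellulose (1.5%) and Tween-20 (0.2%). Rats then ate a high-fat, high-cholesterol PCC meal (peanut oil 5.5%, cholesterol 1.5%, cholic acid 0.5%). Plasma total cholesterol measured and expressed as percent change from controls.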

[2] = biological target: T1, Sterol O-acyltransferase 1 (Rattus norvegicus, UniProt O70536); test: In vitro Acyl coenzyme A:cholesterol acyltransferase inhibition in hepatic microsomes isolated from cholesterol-fed rats; design: species or system Liver
T1 sequence (O70536 whole entry): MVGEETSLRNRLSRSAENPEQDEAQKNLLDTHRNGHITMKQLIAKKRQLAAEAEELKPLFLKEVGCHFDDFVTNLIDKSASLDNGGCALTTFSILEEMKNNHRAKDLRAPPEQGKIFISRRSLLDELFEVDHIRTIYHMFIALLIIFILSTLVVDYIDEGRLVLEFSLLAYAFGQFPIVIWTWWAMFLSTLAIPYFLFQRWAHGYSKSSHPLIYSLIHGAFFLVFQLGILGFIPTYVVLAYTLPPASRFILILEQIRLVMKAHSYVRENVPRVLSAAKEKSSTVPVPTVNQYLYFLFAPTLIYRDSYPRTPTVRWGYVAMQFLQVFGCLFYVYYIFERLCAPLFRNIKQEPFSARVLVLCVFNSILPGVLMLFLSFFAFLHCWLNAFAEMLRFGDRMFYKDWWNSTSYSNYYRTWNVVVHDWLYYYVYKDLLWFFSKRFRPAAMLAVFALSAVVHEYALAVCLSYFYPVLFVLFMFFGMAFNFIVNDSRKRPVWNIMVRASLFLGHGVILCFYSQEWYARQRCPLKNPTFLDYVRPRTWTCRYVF
In short: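 Hepatic microsomes from cholesterol-fed rats (LAI screen); ACAT inhibition reported as IC50.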

Rattus norvegicus [3] = test: Percent of non high density lipoprotein cholesterol measured in cholesterol fed rat at the dose of 30 mg/kg; format: functional
Rattus norvegicus [4] = test: Percent of high density lipoprotein cholesterol was in cholesterol fed rat at the dose of 30 mg/kg; format: functional
[5] = biological target: T2, Acyl-CoA:cholesterol acyltransferase (Oryctolagus cuniculus) (UniProt Q95214); test: Percent inhibition of cholesterol of ACAT by ABIO bioassay at the dose of 50 mg/kg in rabbits.; format: functional, organism-based; design: dose 50 mg/kg
T2 sequence (whole entry): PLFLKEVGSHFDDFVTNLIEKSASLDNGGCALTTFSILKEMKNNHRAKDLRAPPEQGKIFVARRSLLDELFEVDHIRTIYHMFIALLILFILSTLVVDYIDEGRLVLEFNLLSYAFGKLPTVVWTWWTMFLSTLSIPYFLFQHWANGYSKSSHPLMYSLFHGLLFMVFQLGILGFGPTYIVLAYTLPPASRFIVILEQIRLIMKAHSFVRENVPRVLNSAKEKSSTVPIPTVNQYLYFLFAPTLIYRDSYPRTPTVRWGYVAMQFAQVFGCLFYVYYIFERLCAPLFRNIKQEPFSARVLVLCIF
In short: (§2)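 Oral bioactivity (ABIO) in male New Zealand White rabbits, 1.2–1.5 kg. Compound given at 25 or 50 mg/kg in the daily meal (3% peanut oil, 3% coconut oil). Plasma extracts incubated with rat liver microsomes and ACAT reaction inhibition expressed as relative percent inhibition.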

Rattus norvegicus [6] = test: Percent of total cholesterol was measured in cholesterol fed rat at the dose of 30 mg/kg
Rattus norvegicus [7] = test: Percent of total cholesterol was measured in cholesterol fed rat at the dose of 3 mg/kg
Rattus norvegicus [8] = species: Rattus norvegicus; test: Percent of non high density lipoprotein cholesterol was measured in cholesterol fed rat by using aqueous vehicle; format: functional
In short: (§3)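 Chronic PCC rat screen with drug and PCC diet given together for 7 days. Compound dosed either in an aqueous carboxymethylcellulose vehicle (PCC-CMC) or in an oleic acid vehicle (PCC-OA). Change in plasma non-HDL-C measured.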

Rattus norvegicus [9] = species: Rattus norvegicus; test: Percent of non high density lipoprotein cholesterol was measured in cholesterol fed rat by using oleic acid vehicle; format: functional; in short: as §3
Oryctolagus cuniculus [10] = test: Plasma drug levels at the dose of 50 mg/kg in rabbit; format: functional, organism-based; design: dose 50 mg/kg
In short: (§4)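 Male New Zealand White rabbits, 1.2–1.5 kg, dosed at 25 or 50 mg/kg in the daily meal (3% peanut oil, 3% coconut oil). Blood taken predose and at intervals up to 24 h. Plasma solvent-extracted and assayed by HPLC–UV; limit of quantitation 20 ng/mL.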

[11] = biological target: T2, Acyl-CoA:cholesterol acyltransferase (Oryctolagus cuniculus); test: Percent inhibition of cholesterol of ACAT by ABIO bioassay at the dose of 25 mg/kg in rabbits.; format: functional, organism-based; design: dose 25 mg/kg; in short: as §2
Oryctolagus cuniculus [12] = test: Plasma drug levels at the dose of 25 mg/kg in rabbit; format: functional, organism-based; design: dose 25 mg/kg; in short: as §4
Rattus norvegicus [13] = test: Percent change in total cholesterol level in cholic acid (0.5%),cholesterol(1.5%),peanut oil(5.5%) fed rats at 3 mg/kg.; format: functional; in short: as §1
Rattus norvegicus [14] = test: Percent of non high density lipoprotein cholesterol measured in cholesterol fed rat at the dose of 10 mg/kg; format: functional
Rattus norvegicus [15] = test: Percent of high density lipoprotein cholesterol was in cholesterol fed rat at the dose of 10 mg/kg; format: functional
Rattus norvegicus [16] = test: Percent of high density lipoprotein cholesterol was measured in cholesterol fed rat at the dose of 10 mg/kg; format: functional

| SMILES | Delta TC (Rattus norvegicus [1]) [%] | IC50 [2] [µM] | Delta TC (Rattus norvegicus [13]) [%] | other results |
| --- | --- | --- | --- | --- |
| CCCCCCCCCCCCOC(=O)C(F)C(=O)Nc1c(C(C)C)cccc1C(C)C (stereo unspecified) | -36 | 0.032 |  |  |
| CCCCCCCCCCCCCCCCCCOC(=O)C(C(=O)Nc1c(C(C)C)cccc1C(C)C)c1ccccc1 (stereo unspecified) | -25 | 0.2 |  |  |
| CCCCCCCCCCC(C)OC(=O)C(C(=O)Nc1c(C(C)C)cccc1C(C)C)c1ccccc1 (stereo unspecified) | -37 | 0.013 |  | Of non-HDL-C (Rattus norvegicus [3]): -64%; Of HDL-C (Rattus norvegicus [4]): 97% |
| CCCCCCCCCCCCOC(=O)C(C(=O)Nc1c(C(C)C)cc(C(C)C)cc1C(C)C)c1ccccc1 (stereo unspecified) | -21 | 0.056 |  |  |
| CCCOC(=O)C(C(=O)Nc1c(C(C)C)cccc1C(C)C)c1ccccc1 (stereo unspecified) | -20 | > 1 |  |  |
| CCOC(=O)C(F)C(=O)Nc1c(C(C)C)cccc1C(C)C (stereo unspecified) | 1 | > 1 |  |  |
| CCCCCCCCCCCCCCC(C)(C)OC(=O)C(C(=O)Nc1c(C(C)C)cccc1C(C)C)c1ccccc1 (stereo unspecified) | -37 | 0.072 |  |  |
| CCCCCCCCCCCCOC(=O)C(C(=O)Nc1c(C(C)C)cccc1C(C)C)c1ccccc1 (stereo unspecified) | -63 | 0.01 | -29 | inhibition [5]: 100%; TC (Rattus norvegicus [6]): -63%; TC (Rattus norvegicus [7]): -29%; Non-HDL-C (Rattus norvegicus [8]): -54%; Of non-HDL-C (Rattus norvegicus [3]): -80%; Non-HDL-C (Rattus norvegicus [9]): -54%; Plasma level (Oryctolagus cuniculus [10]): 140 ng/mL; Of HDL-C (Rattus norvegicus [4]): 148%; inhibition [11]: 99%; Plasma level (Oryctolagus cuniculus [12]): 131 ng/mL |
| CCCCCCCCCCCCOC(=O)C(C(=O)Nc1c(C(C)C)cc(C(C)C)cc1C(C)C)c1ccccn1 (stereo unspecified) | -9 | 0.18 |  |  |
| CCCCCCCCCCOC(=O)C(C(=O)Nc1c(C(C)C)cccc1C(C)C)c1ccccc1 (stereo unspecified) | -58 | 0.013 | -27 | Of non-HDL-C (Rattus norvegicus [14]): 21%; Of HDL-C (Rattus norvegicus [15]): -5% |
| CCCCCCCCCCCCOC(=O)C(C(=O)Nc1c(C(C)C)cccc1C(C)C)c1ccccn1 (stereo unspecified) | -43 | 0.008 |  |  |
| CCOC(=O)C(C)(C)C(=O)Nc1c(C(C)C)cccc1C(C)C | -24 | > 1 |  |  |
| CCCCCCCCCCCCC(C)(C)OC(=O)C(C(=O)Nc1c(C(C)C)cccc1C(C)C)c1ccccc1 (stereo unspecified) | -26 | 0.012 |  |  |
| CCCCCCCCCCCCC(C)OC(=O)C(C(=O)Nc1c(C(C)C)cccc1C(C)C)c1ccccc1 (stereo unspecified) | -61 |  | -46 | Of non-HDL-C (Rattus norvegicus [3]): -75%; Of HDL-C (Rattus norvegicus [4]): 215% |
| CCCCCCCCCCCCCCOC(=O)C(C(=O)Nc1c(C(C)C)cccc1C(C)C)c1ccccc1 (stereo unspecified) | -49 | 0.016 |  | Of non-HDL-C (Rattus norvegicus [3]): -57%; Of HDL-C (Rattus norvegicus [4]): 28% |
| CCCCCCCOC(=O)C(C(=O)Nc1c(C(C)C)cccc1C(C)C)c1ccccc1 (stereo unspecified) | -71 | 0.05 | -47 | Of non-HDL-C (Rattus norvegicus [14]): -21%; Of HDL-C (Rattus norvegicus [15]): 2% |
| CCCCCC(C)OC(=O)C(C(=O)Nc1c(C(C)C)cccc1C(C)C)c1ccccc1 (stereo unspecified) | -67 | 0.04 | -61 | Delta non HDL-C (Rattus norvegicus [14]): -18%; Delta HDL-C (Rattus norvegicus [16]): -1% |
| CCCCCCCCOC(=O)C(C(=O)Nc1c(C(C)C)cccc1C(C)C)c1ccccc1 (stereo unspecified) | -56 |  | -46 |  |
| CCCCCCCCCCCCCCCCOC(=O)C(C(=O)Nc1c(C(C)C)cccc1C(C)C)c1ccccc1 (stereo unspecified) | -26 |  |  |  |
| CCCCCCCCCCCCC(C)OC(=O)C(C(=O)Nc1c(OC)cc(OC)cc1OC)c1ccccc1 (stereo unspecified) | -59 | 0.03 | -48 | Of non-HDL-C (Rattus norvegicus [3]): -85%; Of HDL-C (Rattus norvegicus [4]): 272% |
| CCCCCCCCCCCCOC(=O)C(C(=O)Nc1c(OC)cc(OC)cc1OC)c1ccccc1 (stereo unspecified) | -51 |  | -51 | Of non-HDL-C (Rattus norvegicus [3]): -71%; Of HDL-C (Rattus norvegicus [4]): 127% |
| CCCCCCCCCCCCC(C)OC(=O)C(C)(C)C(=O)Nc1c(C(C)C)cccc1C(C)C (stereo unspecified) |  | 0.021 |  |  |
| CCCCC(C)(C)OC(=O)C(C(=O)Nc1c(C(C)C)cccc1C(C)C)c1ccccc1 (stereo unspecified) | -72 |  | -65 |  |
| CCCCCCCCCOC(=O)C(C(=O)Nc1c(C(C)C)cccc1C(C)C)c1ccccc1 (stereo unspecified) | -67 | 0.012 | -53 |  |
| CCCCCCCCCCCCC(C)(C)OC(=O)C(C(=O)Nc1c(OC)cc(OC)cc1OC)c1ccccc1 (stereo unspecified) |  | 0.02 |  |  |
| CCOC(=O)C(C(=O)Nc1c(C(C)C)cccc1C(C)C)c1ccccc1 (stereo unspecified) | -23 | > 5 |  |  |
